ChEMBL document CHEMBL1124226, “Benzothiopyranoindazoles, a new class of chromophore modified anthracenedione anticancer agents. Synthesis and activity against murine leukemias” (J Med Chem, 1988)
pIC50: −log10 of the molar value.

Legend:
[1] = tested on: L1210; test: In vitro for its inhibitory activity against murine L1210 leukemia; Inactive; format: functional, cell-based, Mus musculus
[2] = tested on: P388; test: In vivo for the optimal dose for activity against P388 leukemia per injection; format: functional, Mus musculus
Outline: (§1)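 P388 leukemia in mice, drug given ip on days 1-5 (Q01D×5, IP/IP, NCI testing protocol). Optimum response taken over doses, expressed as mg/kg per injection. Read-outs are %T/C survival and net log cell kill (Schabel method). Cured mice are included in the %T/C and net kill calculations.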

[3] = tested on: P388; test: Percentage T/C survival (treated vs control) against P388 leukemia (day 30 surv); format: functional, Mus musculus; outline: as §1
[4] = tested on: P388 leukemia (mouse); test: Net log value for P388 leukemia cell kill in mice was determined
[5] = tested on: L1210; test: In vitro for its inhibitory activity against murine L1210 leukemia; format: functional, cell-based; conditions: Mus musculus
[6] = tested on: Mus musculus; test: The compound was evaluated in vivo for the optimal dose for activity against murine B-16 melanoma; format: functional
Outline: (§2)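 Murine B-16 melanoma in vivo. Optimal dose given as mg/kg per injection. Response is % T/C survival, with day-60 survivors reported as number per group (of 10 or 6).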

[7] = species: Mus musculus; test: % T/C survival against murine B-16 melanoma (day 60 surv); format: functional; outline: as §2
[8] = tested on: Mus musculus; test: The compound was evaluated in vivo for the optimal dose for activity against of B-16 leukemia per injection; format: functional; conditions: in the assay text read “B-16 melanoma” for “B-16 leukemia”; outline: as §2

SMILES	IC50 [1]	Dose [2] [mg/kg]	T/C [3] [%]	Net log cell kill [4]	pIC50 [5]	Dose [6] [mg/kg]	T/C [7] [%]	Dose [8] [mg/kg]
CCN(CC)CCn1nc2c3c(c(NCCN)ccc31)Sc1cc(OC)ccc1-2.Cl.O	Not Active	25	133	-0.4				
CCN(CC)CCn1nc2c3c(c(NCCN4CCOC4=O)ccc31)Sc1ccccc1-2		100		6	6.09			
CCN(CC)CCn1nc2c3c(c(NCCN)ccc31)S(=O)(=O)c1ccccc1-2.Cl.O		100	159	1.8	5.92			
CCN(CC)CCn1nc2c3c(c(NCCN)ccc31)Sc1cc(O)ccc1-2.Cl.O		6.3	280		7.15	7.5	281	
CC(=O)OCCN(CCn1nc2c3c(c(N)ccc31)Sc1ccccc1-2)C(C)=O.Cl	Not Active	400	117	-1.3				
Cl.Nc1ccc2c3c(nn2CCNCCO)-c2ccccc2Sc13.O		25	188	4.3		25	259	
CCN(CC)CCNc1ccc2c3c(nn2CCN(CC)CC)-c2ccccc2Sc13.Cl		25		1.6	7.30			
CCN(CC)CCn1nc2c3c(c(NCCN4C(=O)c5ccccc5C4=O)ccc31)Sc1c(OC)cccc1-2	Not Active	12.5	107	-1.5				
CCN(CC)CCNc1ccc2c3c(nn2CCN(CC)CC)-c2ccccc2S(=O)(=O)c13	Not Active	12.5	101	-1.6				
CCN(CC)CCn1nc2c3c(c(Cl)ccc31)[S+]([O-])c1ccccc1-2 (stereo not given)	Not Active							
CCN(CC)CCNc1ccc2c3c(nn2CCNCCO)-c2ccccc2Sc13.Cl.O		25		0.5	6.62			
CCN(CC)CCn1nc2c3c(c(NCCNCCO)ccc31)Sc1ccc(O)cc1-2.Cl.O		1.5	200	4.5	8.32	1.5	183	
CCN(CC)CCn1nc2c3c(c(NCCN4CCOC4=O)ccc31)Sc1ccc(OC)cc1-2.Cl.O	Not Active	100	220	6				
CCN(CC)CCn1nc2c3c(c(NC(=O)CN)ccc31)Sc1cc(O)ccc1-2.Cl.O		100	195		6.85			
CCN(CC)CCn1nc2c3c(c(NCCN)ccc31)Sc1ccc(OC)cc1-2.Cl.O		12.5		3.9	6.68			
CCN(CC)CCn1nc2c3c(c(N)ccc31)Sc1c(OC)cccc1-2.Cl	Not Active	25	109	-1.5				
CCN(CC)CCn1nc2c3c(c(N)ccc31)Sc1ccccc1-2		25		2.2	7.00	12	112	
CCN(CC)CCn1nc2c3c(c(NCCN4CCOC4=O)ccc31)Sc1ccc(O)cc1-2.Cl.O		12.5			8.37			
CC(=O)NCCn1nc2c3c(c(N)ccc31)Sc1ccccc1-2.Cl	Not Active	100	100	-1.7				
Br.CCN(CC)CCn1nc2c3c(c(NCCNCCO)ccc31)Sc1c(O)ccc(O)c1-2	Not Active	50		0.1				
CCN(CC)CCn1nc2c3c(c(NC(=O)CN)ccc31)Sc1ccccc1-2.Cl.O		20	184	2.4	7.82			
CCN(CC)CCn1nc2c3c(c(N)ccc31)Sc1ccc(O)cc1-2.Cl.O		6.3		> 6.7	7.96	1.8	264	
Br.CCN(CC)CCn1nc2c3c(c(NCCN)ccc31)Sc1cccc(O)c1-2		12.5	177	2.8	7.32			
CCN(CC)CCn1nc2c3c(c(NCCNC(=O)OC(C)(C)C)ccc31)Sc1cc(OC)ccc1-2	Not Active	6.3	93					
Cl.O.O=S1(=O)c2ccccc2-c2nn(CCNCCO)c3ccc(NCCNCCO)c1c23	Not Active	200	168	2.5				
CCN(CC)CCn1nc2c3c(c(NC(=O)CNC(=O)OC(C)(C)C)ccc31)Sc1cc(OC)ccc1-2	Not Active							

SMILES	IC50 [1]	Dose [2] [mg/kg]	T/C [3] [%]	Net log cell kill [4]	pIC50 [5]	Dose [6] [mg/kg]	T/C [7] [%]	Dose [8] [mg/kg]
CCN(CC)CCn1nc2c3c(c(N)ccc31)Sc1ccc(OC)cc1-2.Cl		50		1.4	5.82			
O=S1(=O)c2ccccc2-c2nn(CCNCCO)c3ccc(Cl)c1c23					6.04			
CC(=O)NCCn1nc2c3c(c(NCCN4CCOC4=O)ccc31)Sc1ccccc1-2	Not Active	12.5	100	-1.6				
Cl.NCCn1nc2c3c(c(N)ccc31)Sc1ccccc1-2		12.5	181	3.1	7.00			
COc1cccc2c1C(=O)c1c(O)c3c(c(O)c1C2=O)C[C@@](O)(C(=O)CO)C[C@@H]3O[C@H]1C[C@H](N)[C@H](O)[C@H](C)O1 [DOXORUBICIN]		2	232			1	434	
CCN(CC)CCn1nc2c3c(c(N)ccc31)Sc1cc(O)ccc1-2					6.72			
Br.CCN(CC)CCn1nc2c3c(c(NCCN)ccc31)Sc1ccccc1-2		12.5		> 6.6	7.52		159	6.3
CCN(CC)CCn1nc2c3c(c(NCCN)ccc31)Sc1c(O)cccc1-2.Cl.O	Not Active	6.3	122	-0.9				
CCN(CC)CCn1nc2c3c(c(N)ccc31)Sc1cccc(O)c1-2					7.21			
CN(C)CCn1nc2c3c(c(NCCN)ccc31)Sc1ccccc1-2.Cl.O		12.5	270	> 6.7	7.82			
O=C1OCCN1CCNc1ccc2c3c(nn2CCNCCO)-c2ccccc2Sc13					6.27			
CCN(CC)CCn1nc2c3c(c(NCCN)ccc31)Sc1ccc(O)cc1-2.Cl.O		0.8	186		8.59			
CCN(CC)CCn1nc2c3c(c(NCCNC(=O)OC(C)(C)C)ccc31)Sc1cccc(OC)c1-2	Not Active							
CCN(CC)CCn1nc2c3c(c(N)ccc31)Sc1cccc(OC)c1-2					5.70			
CCN(CC)CCn1nc2c3c(c(NCCNCCO)ccc31)Sc1ccccc1-2.Cl.O		12.5	280	> 6.8	7.55	12	273	
CN(C)CCCn1nc2c3c(c(NCCN)ccc31)Sc1ccccc1-2.Cl.O		12.5		> 6.7	7.57			
CCN(CC)CCn1nc2c3c(c(NCCNCCO)ccc31)Sc1ccc(OC)cc1-2.Cl		25		3.2	6.70			
Cl.NCCn1nc2c3c(c(NCCNCCO)ccc31)Sc1ccccc1-2		12.5	233	> 6.7	7.66			
CN(C)CCCn1nc2c3c(c(N)ccc31)Sc1ccccc1-2.Cl.O		100	197	4	5.70			
O=C1c2c(O)ccc(O)c2C(=O)c2c(NCCNCCO)ccc(NCCNCCO)c21 [MITOXANTRONE]		1.25	291			0.6	265	
CCN(CC)CCn1nc2c3c(c(NCCCN)ccc31)Sc1ccccc1-2.Cl.O		50	262	> 6.6	6.59			
Br.Nc1ccc2c3c(nn2CCNCCO)-c2cc(O)ccc2Sc13		3.1	192	4.2	7.64			
CCN(CC)CCn1nc2c3c(c(Cl)ccc31)S(=O)(=O)c1ccccc1-2					5.66			
CN(C)CCn1nc2c3c(c(N)ccc31)Sc1ccccc1-2.Cl.O		12.5	165	1.8	7.20			
CCN(CC)CCn1nc2c3c(c(N)ccc31)Sc1cc(OC)ccc1-2.Cl.O	Not Active							
